This passage reports k2 and k results from ChEMBL document CHEMBL1133515, “Hydrolytic stability versus ring size in lactams: implications for the development of lactam antibiotics and other serine protease inhibitors” (J Med Chem, 2000).

Holding throughout (type): ADME
Series [1] in a line: Compound was evaluated for the second order hydrolysis rate constant. In outline: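 Amides were reacted with NaOD in D2O under second-order conditions. Concentrations of amide and hydroxide were tracked over reaction time. k2 was taken from the gradient of a plot of the log of the lactam/hydroxide concentration ratio against time, using the second-order rate law with the starting amide and NaOD concentrations.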

Series [2] in a line: Compound was evaluated for rate of hydrolysis expressed in hours at a pH of 12. The following applies: pH 12. In outline: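 Deuterated phosphate buffer at pH 12 was made from 1 M K2DPO4 in D2O, with pH adjusted using 10 M KOD. Lactams were dissolved in it at 0.10 and 0.50 M. Hydrolysis was followed over time, and a rate constant per hour was derived.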
Series [3] in a line: Compound was evaluated for rate of hydrolysis expressed in hours at a pH of 7.5. As to conditions: pH 7.5. In outline: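 Pseudo-first-order hydrolysis was run in 0.33 M phosphate buffer at pH 7.5 in D2O, made by mixing Na2DPO4 and KD2PO4 solutions. The pH was checked potentiometrically. The rate constant was expressed per hour.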

In the case of `CNC(C)=O`, the k2 in series [1] worked out at 3.32e-06 M⁻¹ s⁻¹.

In series [2], `O=C1CCCCN1` registered a k of 0.000648 h⁻¹. Further, the k2 in series [1] was found to be 0.000121 M⁻¹ s⁻¹. Molecule `O=C1CCCCCCN1` yielded a k2 in series [1] of 1.36e-07 M⁻¹ s⁻¹. As for `O=C1CCCCCCCN1`, the k2 in series [1] came out at 2.72e-07 M⁻¹ s⁻¹. In turn, `O=C1CCN1` had a k in series [2] of 0.00103 h⁻¹. In series [1], this molecule gave a k2 of 0.000237 M⁻¹ s⁻¹. In series [1], `O=C1CCCN1` [2-PYRROLIDONE] returned a k2 of 5.59 M⁻¹ s⁻¹. `O=C1CCCCCN1` [CAPROLACTAM]: the k2 in series [1] was 3.21e-06 M⁻¹ s⁻¹.

Take `CC1(C)S[C@@H]2[C@H](NC(=O)Cc3ccccc3)C(=O)N2[C@H]1C(=O)[O-].[K+]` [PENICILLIN G POTASSIUM]: the values for the k in series [2] and in series [3] were 2.3 h⁻¹ and 0.00337 h⁻¹, respectively.
